Our source for the MIC and CC50 values is ChEMBL document CHEMBL1153071, “Synthesis, biological evaluation, and SAR study of novel pyrazole analogues as inhibitors of Mycobacterium tuberculosis: part 2. Synthesis of rigid pyrazolones” (Bioorg Med Chem, 2009).

Converted amounts (≈) assume the structure as drawn. Some results are limits rather than exact numbers.

In one series the test system is Mycobacterium tuberculosis. In words: Antimycobacterial activity against Mycobacterium tuberculosis H37Rv ATCC 27294 after 21 to 28 days by twofold agar dilution method. It counts as functional.
Conditions: not given
The method, boiled down:
(§1)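 Strain H37Rv ATCC 27294, kept on Löwenstein-Jensen slants and grown for inoculum in 7H9 broth with 10% ADC. Twofold agar dilution on Middlebrook 7H11 with 10% OADC, compound 0.0312–64 μg/mL. Each well received 10 μL of 1.5×10^5 cfu/mL (final 1.5×10^3 per well). Incubated 21–28 days. MIC (μg/mL) is the lowest concentration completely inhibiting visible growth.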
For orientation: In agar dilution the substance is mixed into plates at graded concentrations.
Broadly, the MIC is the smallest concentration in the dilution series that meets the test's criterion for growth inhibition. The molecule `CCCN(C)/C(=C1\C(=O)N(c2ccc(Cl)cc2)N=C1C)c1ccc(Cl)cc1` yielded an MIC of 64 µg/mL (≈ 159 µM).

Molecule `CC1=NN(c2ccc(Cl)cc2)C(=O)/C1=C\N(C)C` displayed an MIC of over 64 µg/mL.

`CC1=NN(c2ccc(Cl)cc2)C(=O)/C1=C\N1CCN(c2ccccc2)CC1` displayed an MIC of 64 µg/mL (≈ 168 µM).

Turning to `CC1=NN(c2ccc(Cl)cc2)C(=O)/C1=C(/c1ccc(Cl)cc1)N1CCOCC1`, the MIC worked out at 4 µg/mL (≈ 9.61 µM).

In turn, `CC(=O)N1CCN(/C=C2\C(=O)N(c3ccc(Cl)cc3)N=C2C)CC1` registered an MIC of 64 µg/mL (≈ 185 µM).

`CC1=NN(c2ccc(Cl)cc2)C(=O)/C1=C(/c1ccc(Cl)cc1)N1CCSCC1` had an MIC of 8 µg/mL (≈ 18.5 µM).

`CC1=NN(c2ccc(Cl)cc2)C(=O)/C1=C\N1CCN(CCO)CC1`: 64 µg/mL (≈ 183 µM) was the least that counted as inhibitory (MIC).

`CC1=NN(c2ccc(Cl)cc2)C(=O)/C1=C(/c1ccc(Cl)cc1)N1CCC(C)CC1` displayed an MIC of 64 µg/mL (≈ 149 µM).

Consider `CC1=NN(c2ccccc2)C(=O)/C1=C(/c1ccc(Cl)cc1)N1CCN(C)CC1`, for which the MIC turned out to be 8 µg/mL (≈ 20.3 µM).

`CC1=NN(c2ccccc2)C(=O)/C1=C(/c1ccc(Cl)cc1)N1CCOCC1` came in with an MIC of 16 µg/mL (≈ 41.9 µM).

In turn, `CC1=NN(c2ccc(Cl)cc2)C(=O)/C1=C(/c1ccc(Cl)cc1)N1CCN(C)CC1` displayed an MIC of 4 µg/mL (≈ 9.32 µM).

On to `CC1=NN(c2ccc(Cl)cc2)C(=O)/C1=C(/c1ccc(Cl)cc1)N1CCCCC1`, for which the MIC was over 64 µg/mL.

Molecule `CC1=NN(c2ccc(Cl)cc2)C(=O)/C1=C(/c1ccc(Cl)cc1)N(C)C` gave a minimal inhibitory concentration (MIC) of 16 µg/mL (≈ 42.7 µM).

As for `CC1=NN(c2ccccc2)C(=O)/C1=C(/c1ccc(Cl)cc1)N1CCSCC1`, the MIC is 8 µg/mL (≈ 20.1 µM).

In turn, `CC1=NN(c2ccccc2)C(=O)/C1=C(/c1ccc(Cl)cc1)N(C)C` registered an MIC of 32 µg/mL (≈ 94.2 µM).

On to `CC1=NN(c2ccc(Cl)cc2)C(=O)/C1=C\Nc1ccccc1`, for which the MIC worked out at 64 µg/mL (≈ 205 µM).

Consider `CC1=NN(c2ccc(Cl)cc2)C(=O)/C1=C\N1CCOCC1`, for which the MIC amounted to 64 µg/mL (≈ 209 µM).

For the molecule `CC1=NN(c2ccc(Cl)cc2)C(=O)/C1=C\N1CCN(C)CC1`, the MIC worked out at 64 µg/mL (≈ 201 µM).

Tested on in the next series: not listed separately
In words: Cytotoxicity against african green monkey Vero cells. It counts as cell-based. Particulars: chlorocebus sabaeus.
Broadly, the CC50 is the concentration at which the toxic effect on the cells reaches its halfway point. The molecule `CC1=NN(c2ccc(Cl)cc2)C(=O)/C1=C(/c1ccc(Cl)cc1)N1CCSCC1` came in with a CC50 of 4.86 µg/mL (≈ 11.2 µM).

As to `CC1=NN(c2ccccc2)C(=O)/C1=C(/c1ccc(Cl)cc1)N1CCN(C)CC1`, the CC50 worked out at 5.58 µg/mL (≈ 14.1 µM).

With `CC1=NN(c2ccc(Cl)cc2)C(=O)/C1=C(/c1ccc(Cl)cc1)N1CCN(C)CC1`, the CC50 came to 5.49 µg/mL (≈ 12.8 µM).

In turn, `CC1=NN(c2ccccc2)C(=O)/C1=C(/c1ccc(Cl)cc1)N1CCSCC1` returned a CC50 of 5.71 µg/mL (≈ 14.3 µM).

The subject of another series is Mycobacterium tuberculosis. The series is described as follows: Antimycobacterial activity against Mycobacterium tuberculosis. It counts as functional.
Conditions: not given
The procedure, abridged:
as §1
As to `Cc1[nH]n(-c2ccc(Br)cc2)c(=O)c1C(=O)c1ccc(Cl)cc1`, the MIC turned out to be 4 µg/mL (≈ 10.2 µM).

Turning to `Cc1[nH]n(-c2ccc(F)cc2)c(=O)c1C(=O)c1ccc(Cl)cc1`, 4 µg/mL (≈ 12.1 µM) was the least that counted as inhibitory (MIC).

With `Cc1[nH]n(-c2ccc(Cl)cc2)c(=O)c1C(=O)c1ccc(Cl)cc1`, the MIC is 4 µg/mL (≈ 11.5 µM).

Molecule `Cc1nn(-c2ccccc2)c(O)c1C(=O)c1ccc(Cl)cc1` yielded an MIC of 4 µg/mL (≈ 12.8 µM).
